Experimental data published in ChEMBL document CHEMBL2029293, “Fluorophosphonylated nucleoside derivatives as new series of thymidine phosphorylase multisubstrate inhibitors” (J Med Chem, 2012).

Legend:
[1] = molecular target: Thymidine phosphorylase (Escherichia coli K-12) (UniProt P07650); experiment: Inhibition of Escherichia coli thymidine phosphorylase at 1 mM incubated for 20 mins at room temperature followed by 5 mins incubation at 90 degC by HPLC analysis
How it was run: (§1)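 Enzyme from E. coli, combined with thymidine and orthophosphate in Tris buffer. Phosphonic acid added at 1 mM or 100 μM. Incubated 20 min at room temperature, then 5 min at 90 °C. Thymidine separated from thymine by HPLC and percent inhibition calculated.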

[2] = molecular target: Thymidine phosphorylase (Escherichia coli K-12) (UniProt P07650); experiment: Inhibition of Escherichia coli thymidine phosphorylase at 100 uM incubated for 20 mins at room temperature followed by 5 mins incubation at 90 degC by HPLC analysis; how it was run: as §1
[3] = Inhibition of thymidine phosphorylase
Thymidine phosphorylase = Thymidine phosphorylase (Escherichia coli K-12, UniProt P07650); experiment: Competitive inhibition of Escherichia coli thymidine phosphorylase incubated for 20 mins at room temperature followed by 5 mins incubation at 90 degC by Lineweaver-Burk plot analysis
Thymidine phosphorylase, sequence (P07650 whole entry): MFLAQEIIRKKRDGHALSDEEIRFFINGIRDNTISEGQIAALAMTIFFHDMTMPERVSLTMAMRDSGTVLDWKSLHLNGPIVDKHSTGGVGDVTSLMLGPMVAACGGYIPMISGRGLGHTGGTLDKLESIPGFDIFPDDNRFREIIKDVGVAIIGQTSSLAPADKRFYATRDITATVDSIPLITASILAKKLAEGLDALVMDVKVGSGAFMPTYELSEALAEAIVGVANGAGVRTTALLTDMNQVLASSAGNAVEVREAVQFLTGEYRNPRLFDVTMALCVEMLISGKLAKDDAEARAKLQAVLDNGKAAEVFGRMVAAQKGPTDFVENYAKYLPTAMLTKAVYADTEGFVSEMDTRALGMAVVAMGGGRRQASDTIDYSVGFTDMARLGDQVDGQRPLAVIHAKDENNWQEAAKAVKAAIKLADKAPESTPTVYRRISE

Thymidine phosphorylase (Escherichia coli K-12), sequence (P07650 whole entry, looked up): as the sequence (P07650 whole entry) above

O=P(O)(O)C(F)(F)CCCn1cc(Cn2cnc3c(O)ncnc32)nn1
inhibition [1]: 69%
inhibition [2]: 29%

Cc1cn(CCCSCCCCC(F)(F)P(=O)(O)O)c(=O)[nH]c1=O
inhibition [1]: 90%
inhibition [2]: 43%

N=C1CCCN1Cc1[nH]c(=O)[nH]c(=O)c1Cl [TIPIRACIL]
Ki [3]: 0.035 µM

Cc1cn(CCCCCCCCP(=O)(O)O)c(=O)[nH]c1=O
inhibition [2]: 15%

O=c1[nH]c(=O)n(CCCCC(F)(F)P(=O)(O)O)cc1Br
inhibition [1]: 61%
inhibition [2]: 20%

Cc1cn(CCCCCCCCCCCC(F)(F)P(=O)(O)O)c(=O)[nH]c1=O
inhibition [1]: 88%
inhibition [2]: 56%

Cc1cn(CC(I)CC(F)(F)P(=O)(O)O)c(=O)[nH]c1=O (centres undefined)
inhibition [1]: 95%
inhibition [2]: 52%

Nc1nc(O)c2ncn(Cc3cn(CCCCC(F)(F)P(=O)(O)O)nn3)c2n1
inhibition [1]: 76%
inhibition [2]: 35%

Cc1cn(CCCC(F)(F)P(=O)(O)O)c(=O)[nH]c1=O
inhibition [1]: 51%
inhibition [2]: 4%

Cc1cn(CCCCCCSCCCCC(F)(F)P(=O)(O)O)c(=O)[nH]c1=O
inhibition [1]: 86%
inhibition [2]: 38%

O=P(O)(O)CCCCCCCCn1ccc2c(O)nc(O)nc21
Ki [3]: 54 µM
Ki (Thymidine phosphorylase): 54 µM

Cc1cn(Cc2cn(CCCCC(F)(F)P(=O)(O)O)nn2)c(=O)[nH]c1=O
inhibition [1]: 90%
Ki (Thymidine phosphorylase): 58 µM
inhibition [2]: 68%

Cc1cn(CCCCC(F)(F)P(=O)(O)O)c(=O)[nH]c1=O
inhibition [1]: 68%
inhibition [2]: 15%

Nc1[nH]c(=O)[nH]c(=O)c1Br
inhibition [1]: 100%
inhibition [2]: 71%

O=P(O)(O)C(F)(F)CCCCn1cc(Cn2cnc3c(O)ncnc32)nn1
inhibition [1]: 76%
inhibition [2]: 35%

Cc1cn(CCCCCCCCC(F)(F)P(=O)(O)O)c(=O)[nH]c1=O
inhibition [1]: 85%
inhibition [2]: 55%

O=c1ccn(CCCCC(F)(F)P(=O)(O)O)c(=O)[nH]1
inhibition [1]: 44%
inhibition [2]: 15%

Cc1cn(Cc2cn(CC(F)(F)P(=O)(O)O)nn2)c(=O)[nH]c1=O
inhibition [1]: 29%
inhibition [2]: 9%

Cc1cn(CCSCCCCC(F)(F)P(=O)(O)O)c(=O)[nH]c1=O
inhibition [1]: 36%
inhibition [2]: 0%

Cc1cn(C[C@@H](C)OCP(=O)(O)O)c(=O)[nH]c1=O
Ki [3]: 2 µM

Cc1cn(C[C@@H](CF)OCP(=O)(O)O)c(=O)[nH]c1=O
Ki [3]: 2 µM

Cc1cn(CCCCSCCCCC(F)(F)P(=O)(O)O)c(=O)[nH]c1=O
inhibition [1]: 78%
inhibition [2]: 40%

O=c1ccn(Cc2cn(CCCCC(F)(F)P(=O)(O)O)nn2)c(=O)[nH]1
inhibition [1]: 79%
inhibition [2]: 22%

Cc1cn(C[C@@H](CO)OCP(=O)(O)O)c(=O)[nH]c1=O
Ki [3]: 2 µM

Nc1nc(O)c2ncn(CCCC(F)(F)P(=O)(O)O)c2n1
inhibition [1]: 25%
inhibition [2]: 4%

O=P(O)(O)C(F)(F)CCCCn1cnc2c(O)ncnc21
inhibition [1]: 25%
inhibition [2]: 9%

Nc1c(Br)c(=O)[nH]c(=O)n1CCCCCCCCP(=O)(O)O
Ki [3]: 142 µM
Ki (Thymidine phosphorylase): 142 µM
inhibition [2]: 64%

Cc1cn(CCCCCCCCCC(F)(F)P(=O)(O)O)c(=O)[nH]c1=O
inhibition [1]: 86%
inhibition [2]: 55%

Cc1cn(Cc2cn(CCCC(F)(F)P(=O)(O)O)nn2)c(=O)[nH]c1=O
inhibition [1]: 79%
inhibition [2]: 36%

Cc1cn(CCCCP(=O)(O)O)c(=O)[nH]c1=O
inhibition [1]: 23%
inhibition [2]: 0%

Nc1nc(O)c2ncn(CCCCC(F)(F)P(=O)(O)O)c2n1
inhibition [1]: 74%
inhibition [2]: 34%
